In ChEMBL document CHEMBL1124035, “1-Amino-substituted 4-methyl-5H-pyrido[4,3-b]indoles (gamma-carbolines) as tricyclic analogues of ellipticines: a new class of antineoplastic agents” (1988):

Key:
Mus musculus [1] = assay: Median survival day of B16 melanoma infected mice, when a dose of 5 mg/kg administered intraperitoneally; assay type: functional; settings: route intraperitoneal
Procedure, shortened: (§1)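 B16 melanoma in hybrid BD F1 mice. At D0 each mouse was inoculated ip with 0.5 mL of homogenate made from 1 g of tumour in 10 mL of physiological serum. Compounds were given ip daily at the stated doses for 9 days (D1-9), with cis-platinum 0.5 mg/kg under the same schedule as positive control.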

Mus musculus [2] = assay: Median tumoral volume in C38 adenocarcinoma model when a dose of 50 mg/kg administered intravenously on D1 to mice; assay type: functional; settings: route intravenous
Procedure, shortened: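 Geran protocol in hybrid BDF1 mice, 10 per test, implanted sc with a standard 3-mm³ fragment of C38 colon adenocarcinoma. Drug was given iv at the stated doses on D1, or on D2 + D9, and tumor growth was followed.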

Mus musculus [3] = assay: Median survival day in P388 cell line when a dose of 50 mg/kg administered intravenously to mice; assay type: functional; settings: route intravenous
Procedure, shortened: (§2)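 P388 leukaemia in CDF1 hybrid mice, 10 per group. At D0, 10^6 viable cells were inoculated ip, followed by a single iv dose on D1. Weight change, median survival day, T/C (treated/control median survival × 100) and survivors at D30 were recorded.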

Mus musculus [4] = assay: Weight change in g when a dose of 5 mg/kg administered intraperitoneally to B16 melanoma infected mice; assay type: functional; settings: route intraperitoneal
Procedure, shortened: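 Hybrid BDF1 mice were inoculated ip at D0 with 0.5 mL of B16 melanoma homogenate (1 g tumor in 10 mL physiological serum). Drug was given ip daily on days 1-9, with cis-platinum 0.5 mg/kg as positive control on the same schedule.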

Mus musculus [5] = assay: Antitumor activity against P388 leukemia in mice at a dose of 1.5 mg/kg administered intraperitoneally for 5 days; assay type: functional; settings: route intraperitoneal
Procedure, shortened: (§3)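 CDF1 hybrid male or female mice, 10 per group, were inoculated ip with 10^6 viable P388 cells on day 0. Drugs in distilled water were given ip (0.1 mL/10 g body weight) daily D1-5. Vehicle, 5-fluorouracil and BD 84 were given the same way. T/C = median survival day of treated / controls × 100; T/C > 128% was significant; cures counted at D60.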

Mus musculus [6] = assay: Antitumor activity against C38 adenocarcinoma cells at a dose of 50 mg/kg administered intravenously on D1 to mice; tumor volume at D38 (T/C); assay type: functional, MC-38; settings: route intravenous
Procedure, shortened: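 Hybrid BD F1 mice, 10 per group, were implanted sc with a standard 3-mm3 C38 colon adenocarcinoma fragment. Drugs were given iv at the stated doses on D1 or on D2 + D9. Read-out was tumor size in treated versus control mice (T/C) at the day stated.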

Mus musculus [7] = assay: […] in C38 adenocarcinoma cell line when a dose of 50 mg/kg administered intravenously to mice; assay type: functional, MC-38; settings: route intravenous
Procedure, shortened: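 C38 colon adenocarcinoma in hybrid BD F1 mice, 10 per test. A standard 3-mm³ tumour fragment was implanted sc. Drugs were given iv at the stated doses on D1 or on D2 + D9, following the Geran et al. NCI protocol.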

Mus musculus [8] = assay: Median survival day in P388 cell line when a dose of 40 mg/kg administered intraperitoneally to P388 leukemia model; assay type: functional; settings: route intraperitoneal
Procedure, shortened: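 P388 leukaemia in CDF1 hybrid mice, 10 per group. At D0, 10^6 viable cells were inoculated ip, followed by a single ip dose of drug in distilled water on D1. Weight change, median survival day, T/C (treated/control median survival × 100) and survivors at D30 were recorded. Controls were 20 mice.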

Mus musculus [9] = assay: Median survival day in P388 leukemia mice model when a dose of 100 mg/kg administered intravenously; assay type: functional; settings: route intravenous; procedure, shortened: as §2
Mus musculus [10] = assay: Antitumor activity against L1210 leukemia mice model at a dose of 20 mg/kg administered intravenously; assay type: functional; settings: route intravenous
Procedure, shortened: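 P388 (10^6 cells) or L1210 (10^5 cells) leukemia was inoculated ip in mice at D0, followed by a single iv drug treatment on D1. Weight change was recorded. T/C % = median survival day of treated / controls × 100; survivors noted at D30; 10-15 mice per group.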

Mus musculus [11] = assay: In vivo toxicity test on P388 cells at a dose of 100 mg/kg administered intravenously to P388 leukemia mice model; assay type: functional; settings: route intravenous
Procedure, shortened: (§4)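 Mice (10 per group) were inoculated ip at D0 with 10^6 P388 leukemia cells and given a single iv dose at D1. Read-outs were weight change (g), median survival day, T/C % versus controls and survivors at D30.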

Mus musculus [12] = assay: In vivo toxicity test on P388 cells at a dose of 50 mg/kg administered intravenously to P388 leukemia mice model; assay type: functional; settings: route intravenous; procedure, shortened: as §4
Mus musculus [13] = assay: Weight change in g when a dose of 50 mg/kg intravenous administration to P388 leukemia mice model; assay type: functional; procedure, shortened: as §4
Mus musculus [14] = assay: Survivors at day D32 when a dose of 50 mg/kg administered intravenously to C38 adenocarcinoma mice models; 10/10; assay type: functional; settings: route intravenous
Procedure, shortened: (§5)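 Hybrid BDF1 mice, 10 per test, were implanted sc with a standard 3-mm³ fragment of C38 colon adenocarcinoma. Drug was given iv either on D1 alone or on D2 and D9. Animals were followed per NCI (Geran) protocol.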

Mus musculus [15] = assay: Survivors at day D32 when a dose of 75 mg/kg administered intravenously to C38 adenocarcinoma mice models; 10/10; assay type: functional; settings: route intravenous; procedure, shortened: as §5
Mus musculus [16] = assay: Weight change in g when a dose of 20 mg/kg intravenous administration to L1210 leukemia mice model; assay type: functional
Procedure, shortened: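 Mice received 10^5 L1210 leukemia cells ip at D0, then a single iv drug dose at D1. Read-outs were weight change (g), median survival day, T/C % and survivors at D30.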

Mus musculus [17] = assay: Survivors at day 30 when a dose of 100 mg/kg administered intravenously to P388 leukemia mice model; 1/10; assay type: functional; settings: route intravenous; procedure, shortened: as §2
Mus musculus [18] = assay: Survivors at day 60 when a dose of 5 mg/kg to B16 melanoma infected mice; 3/10
Mus musculus [19] = assay: Median survival day in B16 melanoma cell line when a dose of 20 mg/kg administered intraperitoneally to mice; assay type: functional; settings: route intraperitoneal; procedure, shortened: as §1
Mus musculus [20] = assay: Antitumor activity against P388 cells at a dose of 10 mg/kg administered intraperitoneally P388 Leukemia model; assay type: functional; settings: route intraperitoneal
Procedure, shortened: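 Mice were inoculated ip with 10^6 P388 leukemia cells at D0, then given a single ip drug dose on D1. Weight change was recorded. T/C % = median survival day of treated / controls × 100; survivors counted at D30; 10 mice per dose group, 20 controls.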

Mus musculus [21] = assay: Antitumor activity against B16 melanoma cells at a dose of 30 mg/kg administered intraperitoneally to mice; assay type: functional; settings: route intraperitoneal
Procedure, shortened: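 Hybrid BD F1 mice were inoculated ip at D0 with 0.5 mL of B16 melanoma homogenate (1 g tumor in 10 mL physiological serum). Drugs were given ip daily D1-9. Cisplatin 0.5 mg/kg was the positive control under the same schedule.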

Mus musculus [22] = assay: Antitumor activity against P388 leukemia in mice at a dose of 1.25 mg/kg administered intraperitoneally for 5 days; assay type: functional; settings: route intraperitoneal; procedure, shortened: as §3
Mus musculus [23] = assay: Survivors at day 60 when a dose of 30 mg/kg to B16 melanoma infected mice; 0/10; assay type: functional

Cc1cnc(NCCCN(C)C)c2c3cc(O)ccc3n(C)c12 gave a Median survival day (Mus musculus [1]) of 50, a Median tumoral volume (Mus musculus [2]) of 2.73 cm*3 and a Median survival day (Mus musculus [3]) of 17.75. It also gave a Weight change (Mus musculus [4]) of -0.2 g, a T/C (Mus musculus [5]) of 164% and a Tumor volume (Mus musculus [6]) of 30%.

In the case of CCN(CC)CCCNc1ncc(C)c2c1c1cc(O)ccc1n2C, the Median tumoral volume (Mus musculus [7]) is reported as 1.38 cm*3, the Median survival day (Mus musculus [8]) is reported as 23 and the Median survival day (Mus musculus [9]) is reported as 24.3. For the same compound, the T/C (Mus musculus [10]) was 132%, the T/C (Mus musculus [11]) was 223% and the T/C (Mus musculus [12]) was 174%. It also gave a Weight change (Mus musculus [13]) of -0.7 g, a Survivors (Mus musculus [14]) of 10 and a Survivors (Mus musculus [15]) of 10. The Weight change (Mus musculus [16]) was -0.4 g, the Survivors (Mus musculus [17]) was 1 and the Survivors (Mus musculus [18]) was 3.

In the case of CCN(CC)CCCNc1[nH]cc(C)c2nc3ccc(O)cc3c1-2, the Median survival day (Mus musculus [19]) is reported as 58, the T/C (Mus musculus [20]) is reported as 129% and the T/C (Mus musculus [21]) is reported as 33%. For the same compound, the T/C (Mus musculus [22]) was 153% and the Survivors (Mus musculus [23]) was 0.
